Measurements reported in ChEMBL document CHEMBL3585302, “Synthesis and antibacterial activities of cadiolides A, B and C and analogues” (Bioorg Med Chem, 2015).

Test system: not listed separately
Experiment: Selectivity index, ratio of cytotoxicity against human neutrophils by MTT assay to antibacterial IC50 against Enterococcus faecalis CECT 481
Format: toxicity
Conditions: read-out: Selectivity Index

| Structure (SMILES) | selectivity ratio |
| --- | --- |
| O=C1O/C(=C\c2ccc(O)c(Br)c2)C(c2ccc(O)c(Br)c2)=C1C(=O)c1ccc(O)c(Br)c1 | 5 |

Test system: not listed separately
Experiment: Selectivity index, ratio of cytotoxicity against human neutrophils by MTT assay to antibacterial IC50 against Staphylococcus aureus CECT 86
Format: toxicity
Conditions: read-out: Selectivity Index

| Structure (SMILES) | selectivity ratio |
| --- | --- |
| O=C1O/C(=C\c2ccc(O)c(Br)c2)C(c2ccc(O)c(Br)c2)=C1C(=O)c1ccc(O)c(Br)c1 | 5 |

Test system: Escherichia coli
Experiment: Antibacterial activity against Escherichia coli CECT 100 assessed as inhibition of microbial growth incubated for 18 hrs by 2-fold microtiter broth dilution method
Format: functional, organism-based
Conditions: CECT 100, 18 h
How it was run: (§1)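 Compounds in DMSO, ten 2-fold serial dilutions (125 down to 0.24 µg/mL tested). Bacteria at OD620 = 0.001 in Nutrient Broth mixed 1:1 with dilutions. Incubated overnight (18 h) at 28°C or 37°C according to strain. Growth read turbidimetrically at OD620. MIC is the lowest concentration giving complete growth inhibition. Triplicate runs. Tetracycline as reference.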

| Structure (SMILES) | IC50 [µM] | MIC [mg/L] |
| --- | --- | --- |
| O=C1O/C(=C\c2ccc(O)c(Br)c2)C(c2ccc(O)c(Br)c2)=C1C(=O)c1ccc(O)c(Br)c1 | > 196 | > 125 |

Test system: not listed separately
Experiment: Selectivity index, ratio of cytotoxicity against human neutrophils by annexin V-FITC and propidium iodide staining based cytofluorometry to antibacterial IC50 against Salmonella typhi CECT 409
Format: toxicity
Conditions: read-out: Selectivity Index

| Structure (SMILES) | selectivity ratio |
| --- | --- |
| O=C1O/C(=C\c2ccc(O)c(Br)c2)C(c2ccc(O)c(Br)c2)=C1C(=O)c1ccc(O)c(Br)c1 | 5 |

Test system: not listed separately
Experiment: Selectivity index, ratio of cytotoxicity against human neutrophils by annexin V-FITC and propidium iodide staining based cytofluorometry to antibacterial IC50 against Escherichia coli CECT 405
Format: toxicity
Conditions: read-out: Selectivity Index

| Structure (SMILES) | selectivity ratio |
| --- | --- |
| O=C1O/C(=C\c2ccc(O)c(Br)c2)C(c2ccc(O)c(Br)c2)=C1C(=O)c1ccc(O)c(Br)c1 | 5 |

Test system: not listed separately
Experiment: Toxicity in human neutrophils assessed as cell survival at 30 uM incubated for 24 hrs by annexin V-FITC and propidium iodide staining based cytofluorometry
Conditions: neutrophil
How it was run: (§2)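 Freshly isolated donor neutrophils (2 x 10⁶ cells/mL stock, diluted into supplemented RPMI) cultured 24 h with 30 or 100 µM. Stained with annexin V-FITC/propidium iodide; 1 x 10⁴ cells analysed by flow cytometry. Gating: annexin V+/PI− apoptotic, V+/PI+ late apoptotic/necrotic, V−/PI− viable. Mean ± SEM, n=3, compared against vehicle.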

| Structure (SMILES) | Activity |
| --- | --- |
| O=C1O/C(=C\c2ccc(O)c(Br)c2)C(c2ccc(O)c(Br)c2)=C1C(=O)c1ccc(O)c(Br)c1 | Non-toxic |

Test system: not listed separately
Experiment: Toxicity in human neutrophils assessed as induction of apoptosis at 30 and 100 uM incubated for 24 hrs by annexin V-FITC and propidium iodide staining based cytofluorometry
Format: cell-based
Conditions: neutrophil
How it was run: as §2

| Structure (SMILES) | Activity |
| --- | --- |
| O=C1O/C(=C\c2ccc(O)c(Br)c2)C(c2ccc(O)c(Br)c2)=C1C(=O)c1ccc(O)c(Br)c1 | Non-toxic |

Test system: Staphylococcus aureus
Experiment: Antibacterial activity against Staphylococcus aureus CECT 86 assessed as inhibition of microbial growth incubated for 18 hrs by 2-fold microtiter broth dilution method
Format: functional, organism-based
Conditions: CECT 86, 18 h
How it was run: as §1

| Structure (SMILES) | IC50 [µM] | MIC [mg/L] |
| --- | --- | --- |
| O=C1O/C(=C\c2ccc(O)c(Br)c2)C(c2ccc(O)c(Br)c2)=C1C(=O)c1ccc(O)c(Br)c1 | 3.06 | 1.95 |

Test system: Bacillus subtilis
Experiment: Antibacterial activity against Bacillus subtilis CECT 35 assessed as inhibition of microbial growth incubated for 18 hrs by 2-fold microtiter broth dilution method
Format: functional, organism-based
Conditions: CECT 35, 18 h
How it was run: as §1

| Structure (SMILES) | MIC [mg/L] |
| --- | --- |
| O=C1O/C(=C\c2ccc(O)c(Br)c2)C(c2ccc(O)c(Br)c2)=C1C(=O)c1ccc(O)c(Br)c1 | 125 |

Test system: not listed separately
Experiment: Selectivity index, ratio of cytotoxicity against human neutrophils by annexin V-FITC and propidium iodide staining based cytofluorometry to antibacterial IC50 against Enterococcus faecalis CECT 481
Format: toxicity
Conditions: read-out: Selectivity Index

| Structure (SMILES) | selectivity ratio |
| --- | --- |
| O=C1O/C(=C\c2ccc(O)c(Br)c2)C(c2ccc(O)c(Br)c2)=C1C(=O)c1ccc(O)c(Br)c1 | 5 |

Test system: not listed separately
Experiment: Selectivity index, ratio of cytotoxicity against human neutrophils by MTT assay to antibacterial IC50 against Salmonella typhi CECT 409
Format: toxicity
Conditions: read-out: Selectivity Index

| Structure (SMILES) | selectivity ratio |
| --- | --- |
| O=C1O/C(=C\c2ccc(O)c(Br)c2)C(c2ccc(O)c(Br)c2)=C1C(=O)c1ccc(O)c(Br)c1 | 5 |

Test system: Pectobacterium carotovorum
Experiment: Antibacterial activity against Erwinia carotovora CECT 225 assessed as inhibition of microbial growth incubated for 18 hrs by 2-fold microtiter broth dilution method
Format: functional, organism-based
Conditions: CECT 225, 18 h
How it was run: as §1

| Structure (SMILES) | MIC [mg/L] |
| --- | --- |
| O=C1O/C(=C\c2ccc(O)c(Br)c2)C(c2ccc(O)c(Br)c2)=C1C(=O)c1ccc(O)c(Br)c1 | 125 |

Test system: not listed separately
Experiment: Cytotoxicity against human neutrophils assessed as reduction in cell viability at 100 uM incubated for 24 hrs by MTT assay
Format: cell-based
Conditions: neutrophil
How it was run: (§3)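 Neutrophils from buffy coats of healthy donors were isolated by Ficoll-Hypaque gradient and seeded at 2 x 10⁵ cells/mL in supplemented RPMI. Exposed to 30 or 100 µM for 24 h at 37 °C, then MTT (2 mg/mL in PBS) added for 3 h. Formazan dissolved in DMSO and read at 560 and 630 nm. Mean ± SEM of n=6-9 independent experiments, compared against vehicle.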

| Structure (SMILES) | Activity |
| --- | --- |
| O=C1O/C(=C\c2ccc(O)c(Br)c2)C(c2ccc(O)c(Br)c2)=C1C(=O)c1ccc(O)c(Br)c1 | Toxic |

Test system: Bacillus cereus
Experiment: Antibacterial activity against Bacillus cereus CECT 148 assessed as inhibition of microbial growth incubated for 18 hrs by 2-fold microtiter broth dilution method
Format: functional, organism-based
Conditions: CECT 148, 18 h
How it was run: as §1

| Structure (SMILES) | IC50 [µM] | MIC [mg/L] |
| --- | --- | --- |
| O=C1O/C(=C\c2ccc(O)c(Br)c2)C(c2ccc(O)c(Br)c2)=C1C(=O)c1ccc(O)c(Br)c1 | 3.06 | 1.95 |

Test system: not listed separately
Experiment: Selectivity index, ratio of cytotoxicity against human neutrophils by MTT assay to antibacterial IC50 against Escherichia coli CECT 405
Format: toxicity
Conditions: read-out: Selectivity Index

| Structure (SMILES) | selectivity ratio |
| --- | --- |
| O=C1O/C(=C\c2ccc(O)c(Br)c2)C(c2ccc(O)c(Br)c2)=C1C(=O)c1ccc(O)c(Br)c1 | 5 |

Test system: Escherichia coli
Experiment: Antibacterial activity against Escherichia coli CECT 405 assessed as inhibition of microbial growth incubated for 18 hrs by 2-fold microtiter broth dilution method
Format: functional, organism-based
Conditions: CECT 405, 18 h
How it was run: as §1

| Structure (SMILES) | IC50 [µM] | MIC [mg/L] |
| --- | --- | --- |
| O=C1O/C(=C\c2ccc(O)c(Br)c2)C(c2ccc(O)c(Br)c2)=C1C(=O)c1ccc(O)c(Br)c1 | 3.06 | 1.95 |

Test system: not listed separately
Experiment: Toxicity in human neutrophils assessed as induction of necrosis at 100 uM incubated for 24 hrs by annexin V-FITC and propidium iodide staining based cytofluorometry
Format: cell-based
Conditions: neutrophil
How it was run: as §2

| Structure (SMILES) | Activity [%] |
| --- | --- |
| O=C1O/C(=C\c2ccc(O)c(Br)c2)C(c2ccc(O)c(Br)c2)=C1C(=O)c1ccc(O)c(Br)c1 | 98 |

Test system: not listed separately
Experiment: Selectivity index, ratio of cytotoxicity against human neutrophils by annexin V-FITC and propidium iodide staining based cytofluorometry to antibacterial IC50 against Staphylococcus aureus CECT 86
Format: toxicity
Conditions: read-out: Selectivity Index

| Structure (SMILES) | selectivity ratio |
| --- | --- |
| O=C1O/C(=C\c2ccc(O)c(Br)c2)C(c2ccc(O)c(Br)c2)=C1C(=O)c1ccc(O)c(Br)c1 | 5 |

Test system: Salmonella typhi
Experiment: Antibacterial activity against Salmonella typhi CECT 409 assessed as inhibition of microbial growth incubated for 18 hrs by 2-fold microtiter broth dilution method
Format: functional, organism-based, Salmonella enterica subsp. enterica serovar Typhi
Conditions: Salmonella enterica, CECT 409, 18 h
How it was run: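 Compounds in DMSO, ten 2-fold serial dilutions (125 down to 0.24 µg/mL), mixed 1:1 with bacteria in Nutrient Broth at OD620 = 0.001. Incubated overnight (18 h) at 28 or 37 °C depending on strain. Growth read turbidimetrically at OD620; MIC is the lowest concentration completely inhibiting growth, per CLSI. Triplicate runs; tetracycline reference.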

| Structure (SMILES) | IC50 [µM] | MIC [mg/L] |
| --- | --- | --- |
| O=C1O/C(=C\c2ccc(O)c(Br)c2)C(c2ccc(O)c(Br)c2)=C1C(=O)c1ccc(O)c(Br)c1 | 3.06 | 1.95 |

Test system: not listed separately
Experiment: Cytotoxicity against human neutrophils assessed as reduction in cell viability at 30 uM incubated for 24 hrs by MTT assay
Format: cell-based
Conditions: neutrophil
How it was run: as §3

| Structure (SMILES) | Activity |
| --- | --- |
| O=C1O/C(=C\c2ccc(O)c(Br)c2)C(c2ccc(O)c(Br)c2)=C1C(=O)c1ccc(O)c(Br)c1 | Non-toxic |

Test system: Enterococcus faecalis
Experiment: Antibacterial activity against Enterococcus faecalis CECT 481 assessed as inhibition of microbial growth incubated for 18 hrs by 2-fold microtiter broth dilution method
Format: functional, organism-based
Conditions: CECT 481, 18 h
How it was run: as §1

| Structure (SMILES) | IC50 [µM] | MIC [mg/L] |
| --- | --- | --- |
| O=C1O/C(=C\c2ccc(O)c(Br)c2)C(c2ccc(O)c(Br)c2)=C1C(=O)c1ccc(O)c(Br)c1 | 3.06 | 1.95 |
